# This is a sample that favours compounds with a hit; in the whole collection about 2.3% have one here.
# OXTR ag – activates the human oxytocin receptor; P30559; actives 0.32% (n = 320,000); activation, % at 3 µM; CHO-OTR cells, Fluo-8 calcium fluorescence; normalized: DMSO 0%, oxytocin 100%;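 active means activation above the mean of all tested compounds plus 3 SD, cutoff set per screening run, cut at about 20% in these data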;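 further: peak over basal fluorescence ratio from a 100 s FLIPR kinetic read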
# TAAR1 ag – human TAAR1 agonism. Q96RJ0. actives 0.99% (n = 360,000). activation, % at 3 µM. CHO RD-HGA16 TAAR1, Fluo-8 calcium fluorescence; vehicle wells 0%, saturating PEA agonist 100%;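 active means activation above the mean activation of all test compounds in the run plus 3 SD, cut at about 38% in these data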
#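 Assay system: CHO-derived RD-HGA16 cells with stable Gα16 and human TAAR1; timing: 17-24 h seeding, 75 min 37 °C dye, 30 min RT; read-out: % activation from peak over basal fluorescence ratio, DMSO-to-PEA scaled; measured by: kinetic Fluo-8 calcium fluorescence; benchmarks: low control DMSO, high control PEA (EC100); doses: 3 µM single concentration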
# V1aR counter – activates human V1a receptor in oxytocin agonist counter-screen; P37288; CHO-V1R cells, Fluo-8 calcium fluorescence, agonist mode; 0% DMSO, 100% 3 nM vasopressin; activation, % at 3 µM; actives 0.25% (n = 320,000);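 active means activation above the mean activation of all tested compounds plus 3 SD, per screening run, cut at about 20% in these data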;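 further: signal is peak over basal fluorescence ratio across a 100 second FLIPR read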
# Target sequence (P37288 whole entry, looked up): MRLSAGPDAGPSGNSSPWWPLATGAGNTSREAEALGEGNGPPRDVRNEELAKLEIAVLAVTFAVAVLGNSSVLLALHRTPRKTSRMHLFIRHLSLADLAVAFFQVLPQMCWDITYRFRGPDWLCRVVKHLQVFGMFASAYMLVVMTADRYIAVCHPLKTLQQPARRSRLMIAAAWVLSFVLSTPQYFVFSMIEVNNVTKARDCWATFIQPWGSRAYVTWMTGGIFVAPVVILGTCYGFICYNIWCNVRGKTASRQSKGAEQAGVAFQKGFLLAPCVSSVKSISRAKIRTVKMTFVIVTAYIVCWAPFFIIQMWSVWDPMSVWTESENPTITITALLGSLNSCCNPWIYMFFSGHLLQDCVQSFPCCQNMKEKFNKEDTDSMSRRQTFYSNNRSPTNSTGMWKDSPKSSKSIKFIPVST
# TAAR1 antagonist – human TAAR1 antagonism; CHO RD-HGA16 TAAR1, Fluo-8 calcium fluorescence, antagonist; inhibition, % at 3 µM; actives 1.5% (n = 360,000); AID 624466;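 active means inhibition above a per-plate cutoff, the mean inhibition of test compounds on that plate plus 3 SD, cut at about 49% in these data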;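 further: 0% = DMSO plus EC80 beta-PEA response and 100% = DMSO alone without agonist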
#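 Assay system: RD-HGA16 CHO cells with stable hTAAR1 and Gα16 / Reagent: EC80 β-phenethylamine stimulus / Doses: 3 µM, single point / Timing: dye loading 75 min at 37 °C, then 30 min room temperature / Measured by: Fluo-8 intracellular calcium dye fluorescence, real-time kinetic reads / Controls: vehicle wells and EC80 agonist wells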
# OXTR potentiate – human OXTR potentiation; CHO-OTR cells, Fluo-8 calcium fluorescence, potentiator mode; 0% = oxytocin EC15, 100% = EC100; activation, % at 3 µM; actives 0.061% (n = 320,000); AID 2445;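 active means activation above that plate's cutoff, the mean activation of tested compounds plus 3 SD, cut at about 6.6% in these data, passing the limit was not always enough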;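 further: 100% uses oxytocin at 75 nM as the full agonist control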
#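 Assay system: CHO cell line stably expressing human OTR | Also added: Oxytocin at about EC15, sub-maximal agonist stimulus | Times: Compound 6 min at room temperature before oxytocin, 100 s read | Measured by: Fluo-8 intracellular calcium fluorescence, ex 470-495, em 515-575 nm | Controls: EC15 oxytocin alone as 0%, 75 nM oxytocin as 100%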
# TAAR1 ag conf – confirmation of human TAAR1 agonists; activation, % at 3 µM; AID 651783; shares compounds with TAAR1 ag; actives 82% (n = 2,400); CHO RD-HGA16 TAAR1, Fluo-8 calcium fluorescence; scaled: DMSO 0%, maximal phenethylamine 100%;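 active means activation above a cutoff set at the run's mean compound activation plus 3 SD, cut at about 39% in these data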
# Ga16 nonsel ag – nonselective agonist in parental cells, TAAR1 agonist counter-screen; CHO-Ga16 parental, Fluo-8 calcium fluorescence; normalized to maximal ATP response, DMSO zero; shares compounds with TAAR1 ag; actives 50% (n = 2,400); AID 651787; activation, % at 3 µM;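 active means activation above the run cutoff, the mean activation over all tested wells plus 3 SD, cut at about 12% in these data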;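 further: 0% = DMSO wells and 100% = maximal ATP response on the peak over basal ratio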
# TAAR1 desens – counter-screen for human TAAR1 agonists: agonists that desensitize TAAR1; actives 46% (n = 2,400); shares compounds with TAAR1 ag; CHO RD-HGA16 hTAAR1, Fluo-8 calcium, beta-PEA response inhibition; inhibition, % at 3 µM;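 active means inhibition above the run cutoff, the mean inhibition of all test compounds plus 3 SD, cut at about 49% in these data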;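 further: beta-PEA stimulus applied at its EC80; loss of beta-PEA calcium signal after compound pretreatment read as receptor desensitization; 0% = DMSO with beta-PEA at EC80 and 100% = DMSO alone without agonist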
# Ga16 nonsel ant – nonselective Ga16 antagonism, counter-screen; actives 39% (n = 2,400); shares compounds with TAAR1 ag; inhibition, % at 3 µM; CHO-Ga16 ATP-induced calcium, Fluo-8 fluorescence;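 active means inhibition above the plate's mean compound inhibition plus 3 SD, computed per plate, cut at about 22% in these data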;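 further: 0% = EC80 ATP with DMSO and 100% = DMSO wells without ATP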
# The depositor's hits bear a star; nt = no result shown; ! = not active in a repeat.
SMILES,OXTR ag,TAAR1 ag,V1aR counter,TAAR1 antagonist,OXTR potentiate,TAAR1 ag conf,Ga16 nonsel ag,TAAR1 desens,Ga16 nonsel ant
O=C(CCn1c(=S)[nH]c2cc3c(cc2c1=O)OCO3)NCCc1ccccc1Cl,nt,73.5*,nt,41.0,nt,91.6*,1.7,78.1*,6.7
O=C(c1cc(N2CCOCC2)c(F)cc1[N+](=O)[O-])N1CCOCC1,-0.1,1.1,0.6,4.2,-12.8,nt,nt,nt,nt
FC(F)(F)c1cc(CO[C@@H]2CCCN[C@@H]2c2ccccc2)cc(C(F)(F)F)c1,10.8,69.8*,7.8,15.3,-7.3,36.9,29.1*,7.6,4.1
CCCc1nc2ccc(Cl)cn2c1Cc1ccccc1OC,nt,2.9,nt,-16.4,nt,nt,nt,nt,nt
C#CCNC(=O)c1cc2c(Br)ccc(Br)c2nc1N,nt,-0.6,nt,-15.0,nt,nt,nt,nt,nt
COc1ccc(C(=O)NNC(=S)NC(=O)c2ccc(Br)o2)cc1OC,3.1,49.9*,4.8,10.6,-0.5,21.1,12.9*,11.8,8.6
Cc1ccccc1C(=O)c1cccn1CC(=O)NCc1ccccc1Cl,0.0,50.2*,-2.0,33.7,-19.9,4.8,6.1,10.4,16.1
C=CCN1CCc2c(cc(O)c(O)c2Cl)C(c2ccccc2)C1 (configuration not stated),-0.5,-1.6,0.8,-23.6,4.0,nt,nt,nt,nt
CC1NC(C)c2c(ccc3ccccc23)O1 (configuration not stated),nt,nt,nt,nt,nt,nt,0.9,nt,6.3
CCc1nnc(NC(=O)c2ccc3c(=O)n4c(nc3c2)CCC4)s1,nt,0.1,nt,-7.2,nt,nt,nt,nt,nt
O=C(O)/C=C/C(=O)NCCC1=CCCCC1,0.5,73.0*,0.2,84.3*,-3.4,95.3*,0.3,97.0*,7.3
COc1ccc(C2=NOC(Cn3nc(C(=O)NCc4ccc(OC(F)(F)F)cc4)cc3-c3ccccc3)C2)cc1 (configuration not stated),-0.1,2.3,-0.2,23.9,-4.8,nt,nt,nt,nt
CNC[C@H](CC1CCCCC1)NC[C@H](Cc1ccccc1)NCCC12CC3CC(CC(C3)C1)C2,12.9,56.2*,15.8,36.9,-7.8,93.6*,81.3*,80.6*,89.0*
CC/C(=C(\c1ccccc1)c1ccc(OCCN(C)C)cc1)c1ccccc1,1.2,39.0*!,1.7,-7.4,-8.0,46.5*,41.9*,27.4,37.8*
CCCCCCCCCCn1c2c(c(=N)c3c1CCC3)CCC2,1.1,47.1*,1.0,34.2,-20.8,52.5*,23.2*,41.2,36.7*
c1ccc2c3c([nH]c2c1)CCNC3,0.0,82.5*,0.0,81.5*,-19.1,103.1*,-0.1,92.8*,2.5
O=C(Nc1ccc(C(F)(F)F)cc1)c1ccccc1,-1.7,52.2*,-0.4,63.3*,-3.6,17.1,11.6*,37.1,12.3
CC(C)C[C@H]1COc2ccc(Cl)cc2S(=O)(=O)N1C[C@H](NC(=O)OC(C)(C)C)C(C)C,nt,3.9,nt,-41.7,nt,nt,nt,nt,nt

# Screening results from PubChem.
